Reference: ChEMBL document CHEMBL1122512, “Investigations on the chemistry of berbanes. 10. Synthesis of raunescinone analogues with hypotensive and antihypertensive activity” (1984)

Legend:
[1] = tested on: Rattus norvegicus; test: Change in heart rate after 24 hours of dosing was measured in conscious normotensive male rats at a dose of 5 mg/kg administered intraperitoneally in 5 rats; format: functional; conditions: route intraperitoneal
Summary of the method: (§1)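 Heart rate was recorded electronically through the blood-pressure recorder during tail-cuff measurement in conscious normotensive male rats (250–300 g), restrained in Plexiglass tubes at 37 °C. Dosing was intraperitoneal, and change from the pre-dose rate was followed to 48 h.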

[2] = tested on: Rattus norvegicus; test: Change in heart rate after 3 hours of dosing was measured in conscious normotensive male rats at a dose of 5 mg/kg administered intraperitoneally in 5 rats; format: functional; conditions: route intraperitoneal; summary of the method: as §1
[3] = organism: Mus musculus; test: Compound was evaluated for its lack of depresant effect on the CNS as measured by the forced coordinated motor activity on 10 mice; format: functional
[4] = tested on: Rattus norvegicus; test: Change in blood pressure after 3 hours of dosing was measured in conscious normotensive male rats at a dose of 5 mg/kg administered intraperitoneally in 5 rats; format: functional; conditions: route intraperitoneal
Summary of the method: (§2)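 Conscious normotensive male rats (250–300 g) were restrained in Plexiglass tubes kept at 37 °C. Systolic pressure was read indirectly at the tail root using a tail cuff and a sphygmomanometer with a crystal-microphone pulse pick-up. Dosing was intraperitoneal, and change from the pre-dose value was followed to 48 h.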

[5] = tested on: Rattus norvegicus; test: Change in blood pressure after 18 hours of dosing was measured in conscious normotensive male rats at a dose of 5 mg/kg administered intraperitoneally in 5 rats; format: functional; conditions: route intraperitoneal; summary of the method: as §2
[6] = Ratio of performance time under the effect and corresponding control performance time; format: functional
Summary of the method: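 Female mice (20–25 g), in groups of 10, were trained on a 3 cm rod at 15 rpm and tested 6 h after intraperitoneal dosing. The activity ratio is the group performance time under drug divided by the control group performance time.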

[7] = tested on: Rattus norvegicus; test: Change in heart rate after 18 hours of dosing was measured in conscious normotensive male rats at a dose of 5 mg/kg administered intraperitoneally in 5 rats; format: functional; conditions: route intraperitoneal; summary of the method: as §1
[8] = tested on: Mus musculus; test: Lack of depressant effect on the CNS as measured by the forced coordinated motor activity on mice was expressed as time elapsed from dosing required to obtain maximum hypotensive or antihypertensive effect; format: functional, Central nervous system
[9] = tested on: Rattus norvegicus; test: Systolic blood pressure was measured prior to dosing in conscious normotensive male rats at a dose of 5 mg/kg administered intraperitoneally in 5 rats; format: functional; conditions: route intraperitoneal; summary of the method: as §2
[10] = tested on: Rattus norvegicus; test: Change in heart rate after 48 hours of dosing was measured in conscious normotensive male rats at a dose of 5 mg/kg administered intraperitoneally in 5 rats; format: functional; conditions: route intraperitoneal; summary of the method: as §1
[11] = tested on: Rattus norvegicus; test: Change in blood pressure after 24 hours of dosing was measured in conscious normotensive male rats at a dose of 5 mg/kg administered intraperitoneally in 5 rats; format: functional; conditions: route intraperitoneal; summary of the method: as §2
[12] = tested on: Rattus norvegicus; test: Change in blood pressure after 12 hours of dosing was measured in conscious normotensive male rats at a dose of 5 mg/kg administered intraperitoneally in 5 rats; format: functional; conditions: route intraperitoneal; summary of the method: as §2
[13] = tested on: Rattus norvegicus; test: Heart rate was measured prior to dosing in conscious normotensive male rats at a dose of 5 mg/kg administered intraperitoneally in 5 rats; format: functional; conditions: route intraperitoneal; summary of the method: as §1
[14] = tested on: Rattus norvegicus; test: Change in blood pressure after 6 hours of dosing was measured in conscious normotensive male rats at a dose of 5 mg/kg administered intraperitoneally in 5 rats; format: functional; conditions: route intraperitoneal; summary of the method: as §2
[15] = tested on: Rattus norvegicus; test: Change in blood pressure after 48 hours of dosing was measured in conscious normotensive male rats at a dose of 5 mg/kg administered intraperitoneally in 5 rats; format: functional; conditions: route intraperitoneal; summary of the method: as §2
[16] = tested on: Rattus norvegicus; test: Change in heart rate after 12 hours of dosing was measured in conscious normotensive male rats at a dose of 5 mg/kg administered intraperitoneally in 5 rats; format: functional; conditions: route intraperitoneal; summary of the method: as §1
[17] = tested on: Rattus norvegicus; test: Change in heart rate after 6 hours of dosing was measured in conscious normotensive male rats at a dose of 5 mg/kg administered intraperitoneally in 5 rats; format: functional; conditions: route intraperitoneal; summary of the method: as §1

COC(=O)[C@H]1[C@H]2C[C@@H]3c4[nH]c5cc(OC)ccc5c4CCN3C[C@H]2C[C@@H](OC(=O)c2cc(OC)c(OC)c(OC)c2)[C@@H]1OC [RESERPINE]
Change in heart rate [1]: -32 | Change in heart rate [2]: -34 | Group performance time [3]: 9 s | Change in BP [4]: -18 | Change in BP [5]: -10 | Activity ratio [6]: < 0.08 | Change in heart rate [7]: -40 | Time [8]: 6 h | BP [9]: 117 mmHg | Change in heart rate [10]: -10 | Change in BP [11]: -12 | Change in BP [12]: -16 | Heart rate [13]: 364 beats min-1 | Change in BP [14]: -23 | Change in BP [15]: -7 | Change in heart rate [16]: -40 | Change in heart rate [17]: -44
